In ChEMBL document CHEMBL5653608 (Br J Pharmacol, 2011):
Activity calls are given as the source filed them. The calls are words filed in the database; no cut-off is given here.

Key:
[1] = Induction of relaxation in PGE2-induced carbachol pre-contracted C57BL/6 mouse trachea at 1 to 3 uM incubated for 30 mins relative to control (reference value: 11 +/- 3.2%); assay type: functional; design: scale not given: the % may be the effect or the level left; details: dose 1-3 µM, 0.5 h
[2] = Oral bioavailability in Sprague-Dawley rat at 1 mg/kg; assay type: ADME, organism-based; details: in vivo
[3] = Displacement of [3H]-Iloprost from human LTB4 receptor assessed as inhibition constant incubated for 2 hrs by TopCount NXT counter based analysis
[4] = target: Prostaglandin F2-alpha receptor (Homo sapiens, UniProt P43088); assay: Displacement of [3H]-Iloprost from human FP receptor assessed as inhibition constant incubated for 2 hrs by TopCount NXT counter based analysis
[5] = target: T1, Prostaglandin E2 receptor EP1 subtype (Homo sapiens, UniProt P34995); assay: Agonist activity at human EP1 receptor expressed in CHO cells incubated for 30 mins; assay type: functional, cell-based
T1 sequence (P34995 whole entry): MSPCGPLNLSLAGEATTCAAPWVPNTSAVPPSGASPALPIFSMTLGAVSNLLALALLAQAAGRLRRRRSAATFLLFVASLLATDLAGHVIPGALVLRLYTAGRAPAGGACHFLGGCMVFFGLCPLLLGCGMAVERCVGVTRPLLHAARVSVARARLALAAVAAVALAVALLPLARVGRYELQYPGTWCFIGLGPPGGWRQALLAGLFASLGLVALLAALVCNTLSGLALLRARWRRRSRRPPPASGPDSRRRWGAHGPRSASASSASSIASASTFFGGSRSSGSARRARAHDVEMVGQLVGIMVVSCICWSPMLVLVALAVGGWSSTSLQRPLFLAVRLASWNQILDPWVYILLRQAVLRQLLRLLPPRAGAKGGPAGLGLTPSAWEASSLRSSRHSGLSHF

[6] = Free plasma concentration in Sprague-Dawley rat at 1 to 10 mg/kg, po measured after 1.5 hrs; assay type: ADME, organism-based; details: in vivo, dose 1-10 mg/kg
Thromboxane A2 receptor = target: T2, Thromboxane A2 receptor (Homo sapiens, UniProt P21731); assay: Displacement of [3H]-Iloprost from human TP receptor assessed as inhibition constant incubated for 2 hrs by TopCount NXT counter based analysis
T2 sequence (P21731 whole entry): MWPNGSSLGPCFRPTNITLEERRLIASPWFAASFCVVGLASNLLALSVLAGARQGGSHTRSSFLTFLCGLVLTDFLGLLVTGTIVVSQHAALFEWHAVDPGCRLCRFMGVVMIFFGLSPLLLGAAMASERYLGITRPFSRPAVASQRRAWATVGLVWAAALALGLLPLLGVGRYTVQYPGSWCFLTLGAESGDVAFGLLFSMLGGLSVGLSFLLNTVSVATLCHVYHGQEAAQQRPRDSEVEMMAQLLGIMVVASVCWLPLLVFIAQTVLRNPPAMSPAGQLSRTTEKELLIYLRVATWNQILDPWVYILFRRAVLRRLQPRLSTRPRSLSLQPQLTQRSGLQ

Mus musculus = species on record: Mus musculus; assay: Induction of relaxation in PGE2-induced carbachol pre-contracted C57BL/6 mouse trachea at 1 to 3 nM incubated for 30 mins; details: dose 1-3 nM
[7] = target: T3, Prostaglandin E2 receptor EP3 subtype (Homo sapiens, UniProt P43115); assay: Antagonist activity at human EP3 receptor expressed in CHO cells assessed as increase in cAMP level incubated for 30 mins followed by agonist addition measured after 90 mins; assay type: functional, cell-based
T3 sequence (P43115 whole entry): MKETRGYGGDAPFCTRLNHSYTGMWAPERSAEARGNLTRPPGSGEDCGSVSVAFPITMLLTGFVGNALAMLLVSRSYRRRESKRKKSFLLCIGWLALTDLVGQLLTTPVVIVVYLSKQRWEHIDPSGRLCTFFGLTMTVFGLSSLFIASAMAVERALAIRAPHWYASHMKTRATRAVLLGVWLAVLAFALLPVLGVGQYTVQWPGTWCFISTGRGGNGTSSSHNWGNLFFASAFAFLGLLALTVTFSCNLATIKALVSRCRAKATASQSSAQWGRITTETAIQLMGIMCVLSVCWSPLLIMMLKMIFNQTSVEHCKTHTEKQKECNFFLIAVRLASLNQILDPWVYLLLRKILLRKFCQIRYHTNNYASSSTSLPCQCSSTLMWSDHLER

[8] = target: T4, Prostaglandin D2 receptor (Homo sapiens, UniProt Q13258); assay: Antagonist activity at human DP1 receptor expressed in CHO cells incubated for 30 mins followed by agonist addition measured after 90 mins; assay type: functional, cell-based
T4 sequence (Q13258 whole entry): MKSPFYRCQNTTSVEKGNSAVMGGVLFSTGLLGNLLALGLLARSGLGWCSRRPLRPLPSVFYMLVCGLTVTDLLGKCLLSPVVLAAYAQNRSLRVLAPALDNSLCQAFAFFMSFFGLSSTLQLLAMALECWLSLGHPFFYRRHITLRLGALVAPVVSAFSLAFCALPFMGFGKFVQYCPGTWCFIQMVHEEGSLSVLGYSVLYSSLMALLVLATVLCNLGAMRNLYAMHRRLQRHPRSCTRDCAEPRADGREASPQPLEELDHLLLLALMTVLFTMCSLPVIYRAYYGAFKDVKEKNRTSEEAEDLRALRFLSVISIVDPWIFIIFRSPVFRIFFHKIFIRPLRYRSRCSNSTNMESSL
Procedure, shortened: (§1)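 Reporter CHO cells (CRE β-lactamase host) stably expressing the human receptor, suspended in DMEM at 1 × 10^6 cells/mL. Compound in PBS/DMSO/pluronic buffer, preincubated with cells for 30 min at 37°C. In antagonist mode, agonist was then added for 90 min at 37°C; agonist mode used buffer instead. Cells were lysed by freezing, and cAMP was read by DiscoveRx enzyme-fragment luminescence after 4–20 h. Four-parameter logistic fit.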

[9] = Induction of relaxation in PGE2-induced carbachol pre-contracted C57BL/6 mouse trachea incubated for 30 mins; assay type: functional, tissue-based
Procedure, shortened: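 Male C57BL/6 tracheal rings at 0.35 g tension in Krebs (95% O2/5% CO2, 37°C). Rings were precontracted with 10 µM carbachol before cumulative half-log PGE2 (0.1 nM–30 µM). Curves were repeated in the same ring after 30 min with 3 nM antagonist or DMSO, and 10 µM forskolin set maximal relaxation. pKB = log(CR−1) − log[B].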

[10] = Volume of distribution in Sprague-Dawley rat at 1 mg/kg, po; assay type: ADME, organism-based; details: in vivo
[11] = target: T5, Prostaglandin D2 receptor 2 (Homo sapiens, UniProt Q9Y5Y4); assay: Antagonist activity at human CRTH2 receptor incubated for 30 mins followed by agonist addition measured after 90 mins; assay type: functional
T5 sequence (Q9Y5Y4 whole entry): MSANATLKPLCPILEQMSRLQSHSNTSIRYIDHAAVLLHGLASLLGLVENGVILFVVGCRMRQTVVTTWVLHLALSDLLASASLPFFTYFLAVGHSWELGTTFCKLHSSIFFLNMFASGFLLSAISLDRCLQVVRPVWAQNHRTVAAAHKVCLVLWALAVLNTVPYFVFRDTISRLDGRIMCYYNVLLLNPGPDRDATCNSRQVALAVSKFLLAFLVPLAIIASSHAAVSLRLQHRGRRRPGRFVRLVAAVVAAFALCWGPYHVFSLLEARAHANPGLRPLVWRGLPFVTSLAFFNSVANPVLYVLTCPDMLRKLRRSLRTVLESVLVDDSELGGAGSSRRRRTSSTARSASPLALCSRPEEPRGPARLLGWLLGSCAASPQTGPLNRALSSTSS
Procedure, shortened: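 CHO reporter cells expressing human CRTH2, run in the DiscoveRx cAMP format. Compound preincubated with cells for 30 min at 37°C, then cells were stimulated with 8 µM forskolin plus agonist for 90 min at 37°C. Cells were lysed at −80°C and cAMP was read by luminescence. IC50 from an unconstrained four-parameter logistic fit.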

[12] = target: Prostaglandin E2 receptor EP2 subtype (Canis lupus familiaris) (UniProt Q9XT82); assay: Binding affinity to dog bronchiole EP2 receptor assessed as equilibrium binding constant incubated for 30 mins followed by agonist addition measured after 90 mins; assay type: tissue-based; details: filed as antagonist, time 120.0 min
Rattus norvegicus [13] = assay: Effect on butaprost-induced cutaneous blood flow in Sprague-Dawley rat assessed as reduction in mean cutaneous blood flow peak response at 10 mg/kg, po measured upto 95 mins; assay type: functional; design: scale not given: the % may be the effect or the level left; details: 1.583 h
Procedure, shortened: (§2)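 Sprague Dawley rats (442–515 g) dosed orally with compound or vehicle (0.5% methylcellulose/0.1% Tween 80, 1 mL/kg). About 1 h 25 min later rats were placed under isoflurane and the abdomen shaved. Baseline laser Doppler scans were taken every 5 min for 35 min. Then 10 µL s.c. PGE2 (3 µg/mL) or butaprost (30 µg/mL) was injected, and scanning continued 60 min. Responses were vehicle-subtracted and normalized to the final three baselines. Peak and AUC0–60 were calculated.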

Rattus norvegicus [14] = assay: Effect on butaprost-induced cutaneous blood flow in Sprague-Dawley rat assessed as reduction in mean cutaneous blood flow peak response by measuring AUC(0 to 60 mins) at 10 mg/kg, po measured upto 95 mins; assay type: functional; design: scale not given: the % may be the effect or the level left; details: 1.583 h; procedure, shortened: as §2
[15] = Clearance in Sprague-Dawley rat at 1 mg/kg, po; assay type: ADME, organism-based; details: in vivo
[16] = Inhibition of EFS-induced contraction of human myometrium assessed as butaprost IC50 at 10 nM incubated for 60 mins (reference value: 27.8 nM); assay type: functional, tissue-based
Procedure, shortened: (§3)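 Human myometrial strips (donors aged 24–76) in a 15 mL Krebs bath at 37°C, under EFS at 15 V, 1.5 ms pulses, 10 s every 100 s, at a submaximal 15 Hz. Antagonist (10 or 100 nM) or vehicle was equilibrated for 60 min. Cumulative butaprost (0.1 nM–10 µM) or PGE2 (0.1 nM–3 µM) was given for at least five EFS responses per concentration. pKB was calculated from same-donor concentration ratios.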

Canis lupus familiaris = species on record: Canis lupus familiaris; assay: Induction of relaxation in PGE2-induced carbachol pre-contracted rings of Beagle dog bronchioles at 3 to 100 nM incubated for 1 hr; assay type: functional, tissue-based; details: Bronchiole, dose 3-100 nM
Procedure, shortened: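 Beagle bronchiole rings held at 1 g tension in Krebs at 37°C (with propranolol and phentolamine), primed with 80 mM KCl. Rings were precontracted with 1 µM carbachol, then antagonist (3–100 nM) or vehicle was equilibrated for 1 h. Cumulative PGE2 relaxation curves followed, with final 10 µM nifedipine defining maximal relaxation. KB by the Lew and Angus method.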

[17] = Free plasma concentration in Sprague-Dawley rat at 1 to 10 mg/kg, po measured after 3 hrs; assay type: ADME, organism-based; details: in vivo, dose 1-10 mg/kg
[18] = target: T3, Prostaglandin E2 receptor EP3 subtype; assay: Agonist activity at human EP3 receptor expressed in CHO cells incubated for 30 mins; assay type: functional, cell-based
Rattus norvegicus [19] = assay: Effect on butaprost induced cutaneous blood flow in po dosed Sprague-Dawley rat measured upto 95 mins; assay type: functional, organism-based; details: dose 1-10 mg/kg; procedure, shortened: as §2
[20] = Inhibition of EFS-induced contraction of human myometrium assessed as butaprost IC50 at 100 nM incubated for 60 mins (reference value: 27.8 nM); assay type: functional, tissue-based; procedure, shortened: as §3
Prostacyclin receptor = Prostacyclin receptor (Homo sapiens, UniProt P43119); assay: Displacement of [3H]-Iloprost from human IP receptor assessed as inhibition constant incubated for 2 hrs by TopCount NXT counter based analysis
Procedure, shortened: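 Radioligand displacement with [3H]iloprost (20 µL of a 100 nM stock), using HEK membranes expressing human IP (10 µg per well). Buffer was 10 mM HEPES, 10 mM MgCl2, 1 mM EDTA, pH 7.4, with top concentration 10 µM. Nonspecific binding was defined with 10 µM carbacyclin. Incubated 2 h at room temperature with shaking, then filtered on GF/B, washed cold and counted by scintillation. FP, TP and LTB4 assays were run externally.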

[21] = target: T1, Prostaglandin E2 receptor EP1 subtype; assay: Antagonist activity at human EP1 receptor expressed in CHO cells assessed as increase in cAMP level incubated for 30 mins followed by agonist addition measured after 90 mins; assay type: functional, cell-based
[22] = Induction of relaxation in PGE2-induced carbachol pre-contracted C57BL/6 mouse trachea at 100 nM incubated for 30 mins relative to control (reference value: 11 +/- 3.2%); assay type: functional; design: scale not given: the % may be the effect or the level left; details: 0.5 h
[23] = target: Prostaglandin E2 receptor EP4 subtype (Homo sapiens, UniProt P35408); assay: Agonist activity at human EP4 receptor expressed in CHO cells incubated for 30 mins; assay type: functional, cell-based; procedure, shortened: as §1
[24] = target: Prostaglandin E2 receptor EP2 subtype (Mus musculus) (UniProt Q62053); assay: Binding affinity to mouse trachea EP2 receptor assessed as equilibrium binding constant incubated for 30 mins followed by agonist addition measured after 90 mins; assay type: tissue-based; details: filed as antagonist, time 120.0 min
[25] = Terminal half life in Sprague-Dawley rat at 1 mg/kg, po; assay type: ADME, organism-based; details: in vivo, read-out: beta t1/2 (converted)

Prostaglandin F2-alpha receptor, sequence (P43088 whole entry): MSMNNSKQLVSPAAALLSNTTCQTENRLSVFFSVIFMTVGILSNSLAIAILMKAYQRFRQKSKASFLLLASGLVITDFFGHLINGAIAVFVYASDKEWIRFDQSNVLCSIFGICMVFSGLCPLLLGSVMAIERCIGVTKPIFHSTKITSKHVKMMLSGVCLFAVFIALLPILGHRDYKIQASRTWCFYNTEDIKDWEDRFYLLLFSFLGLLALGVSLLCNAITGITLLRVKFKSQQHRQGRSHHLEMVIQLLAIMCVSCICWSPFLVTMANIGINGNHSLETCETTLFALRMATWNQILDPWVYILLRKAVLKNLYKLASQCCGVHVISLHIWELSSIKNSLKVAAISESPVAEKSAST
Prostaglandin E2 receptor EP4 subtype, sequence (P35408 whole entry): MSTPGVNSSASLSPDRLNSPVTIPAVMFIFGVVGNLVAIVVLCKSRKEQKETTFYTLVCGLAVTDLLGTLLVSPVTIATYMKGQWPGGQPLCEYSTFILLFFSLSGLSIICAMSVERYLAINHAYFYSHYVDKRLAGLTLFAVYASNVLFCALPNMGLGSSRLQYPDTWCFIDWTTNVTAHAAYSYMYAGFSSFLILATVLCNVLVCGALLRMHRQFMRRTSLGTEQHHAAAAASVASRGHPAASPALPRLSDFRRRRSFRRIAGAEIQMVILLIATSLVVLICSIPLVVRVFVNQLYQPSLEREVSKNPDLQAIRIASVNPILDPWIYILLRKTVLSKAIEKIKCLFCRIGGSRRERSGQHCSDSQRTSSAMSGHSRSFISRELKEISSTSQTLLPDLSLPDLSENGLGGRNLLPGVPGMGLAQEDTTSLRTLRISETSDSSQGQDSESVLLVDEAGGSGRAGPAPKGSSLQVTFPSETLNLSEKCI
Prostaglandin E2 receptor EP2 subtype (Mus musculus), sequence (Q62053 whole entry): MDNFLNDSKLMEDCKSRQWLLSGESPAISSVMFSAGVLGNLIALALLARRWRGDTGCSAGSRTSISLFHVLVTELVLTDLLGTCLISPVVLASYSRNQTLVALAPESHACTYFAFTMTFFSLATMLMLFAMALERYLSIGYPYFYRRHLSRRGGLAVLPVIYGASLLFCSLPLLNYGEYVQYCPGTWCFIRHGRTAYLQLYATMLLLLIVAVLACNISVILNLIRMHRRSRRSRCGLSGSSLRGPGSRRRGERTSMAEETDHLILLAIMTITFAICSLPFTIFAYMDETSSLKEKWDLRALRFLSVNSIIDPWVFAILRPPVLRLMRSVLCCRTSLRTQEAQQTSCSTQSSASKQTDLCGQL
Prostacyclin receptor, sequence (P43119 whole entry): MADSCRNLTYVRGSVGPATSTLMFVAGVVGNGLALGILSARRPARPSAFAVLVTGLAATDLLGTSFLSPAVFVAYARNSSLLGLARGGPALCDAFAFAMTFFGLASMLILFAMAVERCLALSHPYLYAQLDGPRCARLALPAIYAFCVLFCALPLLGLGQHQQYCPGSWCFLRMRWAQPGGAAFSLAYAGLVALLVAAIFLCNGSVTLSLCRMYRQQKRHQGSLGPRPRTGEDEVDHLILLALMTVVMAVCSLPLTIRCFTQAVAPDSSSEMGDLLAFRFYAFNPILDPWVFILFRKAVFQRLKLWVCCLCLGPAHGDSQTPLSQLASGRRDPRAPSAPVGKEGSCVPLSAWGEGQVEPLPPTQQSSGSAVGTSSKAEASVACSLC
Prostaglandin E2 receptor EP2 subtype (Canis lupus familiaris), sequence (Q9XT82 whole entry): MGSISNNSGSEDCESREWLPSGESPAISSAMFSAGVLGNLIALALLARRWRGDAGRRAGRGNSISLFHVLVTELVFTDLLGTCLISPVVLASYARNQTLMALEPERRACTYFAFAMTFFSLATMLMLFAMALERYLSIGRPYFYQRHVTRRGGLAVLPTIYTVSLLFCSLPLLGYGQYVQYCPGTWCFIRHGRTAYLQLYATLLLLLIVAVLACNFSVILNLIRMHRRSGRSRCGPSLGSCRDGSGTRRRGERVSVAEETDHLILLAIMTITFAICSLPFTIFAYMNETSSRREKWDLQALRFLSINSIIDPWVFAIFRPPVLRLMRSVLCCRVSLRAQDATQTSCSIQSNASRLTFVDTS

`COc1ccc2cc(OCC3(C(=O)O)CN(C(=O)c4ccc(F)cc4)C3)ccc2c1` [PF-04418948] showed an Activity [1] of 73.5%, a bioavailability [2] of 78% and a Ki [3] of 4.8 µM. The Ki [4] was > 10 µM, the EC50 [5] was > 10 µM and the “Cp(f)” value [6] was 170 nM. The Ki (Thromboxane A2 receptor) was > 10 µM, the Activity (Mus musculus) was “Active” and the IC50 [7] was > 10 µM. For the same molecule, the IC50 [8] was > 32.8 µM, the IC50 [9] was 0.0027 µM and the Vd [10] was 0.1 L/kg. The IC50 [11] was 32 µM, the Kb [12] was 0.0025 µM and the Activity (Rattus norvegicus [13]) was 41%. For the same molecule, the Activity (Rattus norvegicus [14]) was 61%, the CL/F [15] was 0.3 mL/min/kg and the IC50 [16] was 0.054 µM. For the same molecule, the Activity (Canis lupus familiaris) was “Active”, the “Cp(f)” value [17] was 94 nM and the EC50 [18] was > 10 µM. For the same molecule, the Activity (Rattus norvegicus [19]) was “Dose-Dependent Effect”, the IC50 [20] was 0.353 µM and the Ki (Prostacyclin receptor) was > 10 µM. The IC50 [21] was > 10 µM, the Activity [22] was 106.8% and the EC50 [23] was > 33.3 µM. For the same molecule, the Kb [24] was 0.0013 µM and the half-life [25] was 8.8 h.
